Experimental findings from ChEMBL document CHEMBL1165870, “Cytotoxicity of new alkylamino- and phenylamino-containing polyfluorinated derivatives of 1,4-naphthoquinone” (Eur J Med Chem, 2010) are described below.

Series [1] can be described thus: Cytotoxicity against mouse LMTK cells after 72 hrs by MTT assay. The class given is cell-based. To be noted: L-M(TK-). On the technique in general: Tetrazolium dyes change colour on reduction, which living cells bring about.
The test system of series [2] is RPMI-8226. The series can be described thus: Cytotoxicity against human RPMI8226 cells after 72 hrs by MTT assay. The series is classed as functional, cell-based. The settings on record: RPMI-8226, 72 h.
The test system of series [3] is Salmonella typhimurium. Kind of series: Suppression in H2O2-iduced mutagenesity in Salmonella Typhimurium TA102 assessed as 100 to 50 % suppression of revertant formation by Ames assay. To be noted: Salmonella enterica. (In general: The Ames test uses bacterial strains that need an amino acid and regain growth without it when mutated back.)
In series [4] the test system is MCF7. The series can be described thus: Cytotoxicity against human MCF7 cells after 72 hrs by MTT assay. The series is classed as functional, cell-based. The settings on record: MCF7, 72 h.
Series [5] in a line: Cytotoxicity against mouse PMF after 72 hrs by MTT assay.
The test system of series [6] is Salmonella typhimurium. Kind of series: Suppression in mutagenesity in Salmonella Typhimurium TA102 assessed as 100 to 50% suppression of revertant formation by Ames assay. The settings on record: Salmonella enterica.
The test system of series [7] is Salmonella typhimurium. Kind of series: Suppression in H2O2-iduced mutagenesity in Salmonella Typhimurium TA102 assessed as 150 to 100 % suppression of revertant formation by Ames assay. To be noted: Salmonella enterica.
The nature of series [8]: Growth inhibition of mouse PMF at 25 ug/ml after 72 hrs by MTT assay. To be noted: mouse PMF cells, read-out: GI. The gist of the method: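 PMF cells (about 2000 per well) seeded and held 24 h at 37 °C in IMDM or RPMI 1640 under 5% CO2, then exposed to compound.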
Series [9] concerns Salmonella typhimurium. Kind of series: Suppression in mutagenesity in Salmonella Typhimurium TA102 assessed as 100 to 50% suppression of revertant formation at 50 ug/ml by Ames assay.
The nature of series [10]: Growth inhibition of mouse LMTK cells at 173 uM after 72 hrs by MTT assay. The series is classed as cell-based.

Regarding `CC(C)(C)NC1=C(F)C(=O)c2c(F)c(F)c(F)c(F)c2C1=O`, the IC50 – broadly, the concentration that inhibits the measured activity by half – turned out to be 6.3 µM in [1]; 3.5 µM in [2]; 6.9 µM in series [3]; 2.5 µM in series [4]; 3.1 µM in series [5]; 12.2 µM in series [6]. For the same molecule, the IC50 in [7] was 1.4 µM.
Consider `CCN(CC)C1=C(F)C(=O)c2c(F)c(F)c(F)c(F)c2C1=O`, for which the IC50 in series [1] stood at 62.7 µM; in series [2], 6.9 µM; in series [3], 2.7 µM; in [4] it was 4.1 µM; in series [5], 28.2 µM; in series [6] it was 18.5 µM. The IC50 in series [7] is 0.86 µM.
In the case of `CCNC1=C(F)C(=O)c2c(F)c(F)c(F)c(F)c2C1=O`, the IC50 in series [1] came to 11 µM; in series [2], 2.4 µM; in [3], 1 µM; in [4], 8.6 µM; in series [5] it was 30.9 µM; in [6] it was 0.69 µM. The IC50 in series [7] was 0.094 µM.
For the molecule `O=C1C(F)=C(Nc2ccccc2)C(=O)c2c(F)c(F)c(F)c(F)c21`, the IC50 is 11.8 µM in [1]; 2.4 µM in series [2]; 0.15 µM in series [3]; 2.4 µM in [4]; 7.4 µM in series [5]; 0.59 µM in [6]. The IC50 in series [7] worked out at 0.089 µM.
As for `CC1=C(Nc2ccccc2)C(=O)c2c(F)c(F)c(F)c(F)c2C1=O`, the inhibition at 72 h, 25 ug/ml in [8] was determined as 45%. For the same molecule, the IC50 in [1] was 104 µM; in [2], 22.4 µM; in [3] it was 21.8 µM; in [4], 13.4 µM; in [6] it was above 149 µM; in [7] it was 0.75 µM. For the same molecule, the Activity in [9] is on record as 24%.
Turning to `CC1=C(SCCO)C(=O)c2c(F)c(F)c(F)c(F)c2C1=O`, in series [10], the “growth inhibition (GI)” value is on record as “Not Active”. Moreover, the IC50 was found to be 14.8 µM in series [2], 0.44 µM in series [3], 173 µM in [4] and 0.81 µM in series [6].
